Test results: ChEMBL document CHEMBL3860041, “Synthesis, biological evaluation and molecular modeling study of some new methoxylated 2-benzylthio-quinazoline-4(3H)-ones as nonclassical antifolates” (Bioorg Med Chem Lett, 2016)

Tests used:
Type in all cases: functional
[1] = Growth inhibition of human MDA-MB-468 cells at 10 uM after 48 hrs by SRB assay relative to control; conditions: MDA-MB-468, 48 h, read-out: GI
How it was run: (§1)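 NCI 60-cell-line panel, nine tumor subpanels; compounds tested at a single dose of 10 μM in the primary screen.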

[2] = Growth inhibition of human leukemia cells after 48 hrs by SRB assay; conditions: Leukemia cell
How it was run: (§2)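 Follow-up NCI panel testing over a 5-log dose range for each cell line. GI50, TGI and LC50 were monitored, with 5-fluorouracil run as the positive control. Values are grouped by tumour subpanel.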

[3] = Growth inhibition of human UO31 cells at 10 uM after 48 hrs by SRB assay relative to control; conditions: UO-31, 48 h, read-out: GI
How it was run: (§3)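 Primary screen across the full NCI 60 human tumour cell line panel, which covers nine tumour subpanels. A single dose of 10 μM was applied to each line, and growth was recorded for each cell line.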

[4] = tested on: Cancer cell lines; assay: Potency index, ratio of 5-fluorouracil GI50 to compound GI50 for human colon cancer cells
How it was run: (§4)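 GI50 for each cell line came from NCI panel testing over a 5-log dose range, with 5-fluorouracil tested alongside as the reference drug. The index relates the 5-fluorouracil GI50 to the compound GI50 within each tumour subpanel.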

[5] = tested on: Melanoma cell; assay: Potency index, ratio of 5-fluorouracil GI50 to compound GI50 for human melanoma cells; how it was run: as §4
[6] = Growth inhibition of human SR cells at 10 uM after 48 hrs by SRB assay relative to control; conditions: read-out: GI; how it was run: as §3
[7] = Growth inhibition of human U251 cells at 10 uM after 48 hrs by SRB assay relative to control; conditions: U-251, 48 h, read-out: GI; how it was run: as §3
[8] = Growth inhibition of human melanoma cells after 48 hrs by SRB assay; conditions: Melanoma cell; how it was run: as §2
[9] = Growth inhibition of human T47D cells at 10 uM after 48 hrs by SRB assay relative to control; conditions: read-out: GI; how it was run: as §3
[10] = Growth inhibition of human MCF7 cells at 10 uM after 48 hrs by SRB assay relative to control; conditions: MCF7, 48 h, read-out: GI; how it was run: as §1
[11] = Growth inhibition of human LOXIMVI cells at 10 uM after 48 hrs by SRB assay relative to control; conditions: LOX IMVI, read-out: GI; how it was run: as §1
[12] = Growth inhibition of human UACC257 cells at 10 uM after 48 hrs by SRB assay relative to control; conditions: UACC-257, 48 h, read-out: GI; how it was run: as §3
[13] = Growth inhibition of human ovarian cancer cells after 48 hrs by SRB assay; conditions: Cancer cell lines; how it was run: as §2
[14] = Growth inhibition of human ACHN cells at 10 uM after 48 hrs by SRB assay relative to control; conditions: read-out: GI; how it was run: as §1
[15] = Growth inhibition of human RXF393 cells at 10 uM after 48 hrs by SRB assay relative to control; conditions: RXF 393, 48 h, read-out: GI; how it was run: as §1
[16] = Growth inhibition of human HOP62 cells at 10 uM after 48 hrs by SRB assay relative to control; conditions: HOP-62, 48 h, read-out: GI; how it was run: as §1
[17] = tested on: Cancer cell lines; assay: Potency index, ratio of 5-fluorouracil GI50 to compound GI50 for human non-small cell lung cancer cells; how it was run: as §4
[18] = tested on: Cancer cell lines; assay: Potency index, ratio of 5-fluorouracil GI50 to compound GI50 for human CNS cancer cells; how it was run: as §4
[19] = Growth inhibition of human NCI-322M cells at 10 uM after 48 hrs by SRB assay relative to control; conditions: read-out: GI; how it was run: as §1
[20] = Growth inhibition of human SF295 cells at 10 uM after 48 hrs by SRB assay relative to control; conditions: SF-295, 48 h, read-out: GI; how it was run: as §1
[21] = Growth inhibition of human A549 cells at 10 uM after 48 hrs by SRB assay relative to control; conditions: A549, 48 h, read-out: GI; how it was run: as §1
[22] = Growth inhibition of human renal cancer cells after 48 hrs by SRB assay; conditions: Cancer cell lines; how it was run: as §2
[23] = Growth inhibition of human RPMI8226 cells at 10 uM after 48 hrs by SRB assay relative to control; conditions: RPMI-8226, 48 h, read-out: GI; how it was run: as §1
[24] = Growth inhibition of human PC3 cells at 10 uM after 48 hrs by SRB assay relative to control; conditions: PC-3, 48 h, read-out: GI; how it was run: as §1
[25] = Growth inhibition of human HCC2998 cells at 10 uM after 48 hrs by SRB assay relative to control; conditions: HCC 2998, 48 h, read-out: GI; how it was run: as §1
[26] = Growth inhibition of human HOP92 cells at 10 uM after 48 hrs by SRB assay relative to control; conditions: HOP-92, 48 h, read-out: GI; how it was run: as §1
[27] = Growth inhibition of human 786-0 cells at 10 uM after 48 hrs by SRB assay relative to control; conditions: 786-0, 48 h, read-out: GI; how it was run: as §1
[28] = Growth inhibition of human UACC62 cells at 10 uM after 48 hrs by SRB assay relative to control; conditions: UACC-62, 48 h, read-out: GI; how it was run: as §3
[29] = Growth inhibition of human NCI-H460 cells at 10 uM after 48 hrs by SRB assay relative to control; conditions: NCI-H460, 48 h, read-out: GI; how it was run: as §1
[30] = Growth inhibition of human Caki1 cells at 10 uM after 48 hrs by SRB assay relative to control; conditions: CAKI-1, 48 h, read-out: GI; how it was run: as §1
[31] = Growth inhibition of human CNS cancer cells after 48 hrs by SRB assay; conditions: Cancer cell lines
How it was run: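 Five-log dose range against NCI tumor cell lines, monitoring GI50, TGI and LC50 for each cell line; MG-MID values derived across the panel; 5-fluorouracil positive control.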

[32] = Growth inhibition of human breast cancer cells after 48 hrs by SRB assay; conditions: Cancer cell lines; how it was run: as §2
[33] = Growth inhibition of human M14 cells at 10 uM after 48 hrs by SRB assay relative to control; conditions: M14, 48 h, read-out: GI; how it was run: as §1
[34] = Growth inhibition of human HL-60(TB) cells at 10 uM after 48 hrs by SRB assay relative to control; conditions: HL-60, 48 h, read-out: GI
How it was run: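 NCI disease-oriented human tumour cell line screen: primary single-dose assay at 10 μM across the full 60-cell-line panel spanning nine tumour subpanels.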

[35] = Growth inhibition of human MOLT4 cells at 10 uM after 48 hrs by SRB assay relative to control; conditions: MOLT-4, 48 h, read-out: GI; how it was run: as §1
[36] = tested on: Cancer cell lines; assay: Potency index, ratio of 5-fluorouracil GI50 to compound GI50 for human ovarian cancer cells; how it was run: as §4
[37] = Growth inhibition of human MALME-3M cells at 10 uM after 48 hrs by SRB assay relative to control; conditions: read-out: GI; how it was run: as §1

## COc1ccc(-n2c(SCc3cc(OC)c(OC)c(OC)c3)nc3ccc(C)cc3c2=O)cc1
[1]
  inhibition of growth at 10 µM: 53.2%
[2]
  GI50: 3.4 µM
  TGI: 90.2 µM
[2]; read-out: LC50 (the source's name)
  CC50: > 100 µM
[3]
  inhibition of growth at 10 µM: 52.8%
[4]
  RatioGI50: 2 - 10
[5]
  RatioGI50: 2 - 10
[6]
  inhibition of growth at 10 µM: 77%
[7]
  inhibition of growth at 10 µM: 30.9%
[8]
  GI50: 19.7 µM
  LC50: > 100 µM
  TGI: 89.4 µM
[9]
  inhibition of growth at 10 µM: 32.2%
[10]
  inhibition of growth at 10 µM: 75.2%
[11]
  inhibition of growth at 10 µM: 37%
[12]
  inhibition of growth at 10 µM: 22.7%
[13]
  GI50: 46.9 µM
  LC50 (50% lethal concentration): > 100 µM
[14]
  inhibition of growth at 10 µM: 33.3%
[15]
  inhibition of growth at 10 µM: 47.2%
[16]
  inhibition of growth at 10 µM: 34.8%
[17]
  RatioGI50: 2 - 10
[18]
  RatioGI50: 2 - 10
[19]
  inhibition of growth at 10 µM: 19.7%
[20]
  inhibition of growth at 10 µM: 48.6%
[21]
  inhibition of growth at 10 µM: 49%
[22]
  GI50: 39.7 µM
  LC50: > 100 µM
  TGI: 88.1 µM
[23]
  inhibition of growth at 10 µM: < 10%
[24]
  inhibition of growth at 10 µM: 25%
[25]
  inhibition of growth at 10 µM: 24.3%
[26]
  inhibition of growth at 10 µM: < 10%
[27]
  inhibition of growth at 10 µM: 15.9%
[28]
  inhibition of growth at 10 µM: 43.3%
[29]
  inhibition of growth at 10 µM: 26.2%
[30]
  inhibition of growth at 10 µM: 45.8%
[31]
  GI50: 30.9 µM
  LC50 (lethal concentration, 50% net cell kill): > 100 µM
  TGI: > 100 µM
[32]
  GI50: 5.3 µM
  LC50: > 100 µM
  TGI: 91.4 µM
[33]
  inhibition of growth at 10 µM: 46.2%
[34]
  inhibition of growth at 10 µM: 68.9%
[35]
  inhibition of growth at 10 µM: 44%
[36]
  RatioGI50: 2 - 10
[37]
  inhibition of growth at 10 µM: 40.4%
